According to ChEMBL document CHEMBL1122519, “Bispyridinamines: a new class of topical antimicrobial agents as inhibitors of dental plaque” (1984):
Values after ≈ are worked out from the molar mass of the structure shown.

Experiments:
[1] = test system: Actinomyces viscosus; experiment: Compound is evaluated for minimal bactericidal concentration against plaque formation for Actinomyces viscosus; type: functional, organism-based
Outline: (§1)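 Preformed in vitro plaques of S. mutans NCTC 10449 or A. viscosus M-100 were grown on ceramic hydroxylapatite under anaerobic conditions at 37 °C in sucrose-supplemented medium. Plaques were immersed for 30 min at 37 °C in compound at 0.3–20 mM, rinsed, and moved to broth containing bromocresol purple. Kill was judged by no acid production, no turbidity increase and no growth on plating at 48 h. Plaques were run in quadruplicate.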

[2] = test system: Actinomyces naeslundii; experiment: Compound is evaluated for plaque-bactericidal index (PBI) against Actinomyces naeslundii 631; type: functional
[3] = test system: Actinomyces viscosus; experiment: Compound is evaluated for plaque-bactericidal index (PBI) against Actinomyces viscosus M-100; type: functional
[4] = test system: Escherichia coli; experiment: Antimicrobial minimum inhibitory concentration against Escherichia coli AB1932-1; type: functional
Outline: (§2)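 Serial twofold tube dilution in tryptose phosphate broth. Each compound was prepared as a 1000 μg/mL aqueous stock and diluted in double-strength broth, then 2×10^5 cells were added. Tubes were incubated aerobically at 37 °C for 24 h. The MIC was taken as the lowest concentration with no visible growth.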

[5] = test system: Escherichia coli; experiment: Minimum inhibitory concentration against Escherichia coli (Vogel); type: functional; outline: as §2
[6] = test system: Escherichia coli; experiment: Antimicrobial minimum inhibitory concentration against Escherichia coli 100/B22; type: functional; outline: as §2
[7] = test system: Klebsiella pneumoniae; experiment: Minimum inhibitory concentration against Klebsiella pneumonia 39645; type: functional; outline: as §2
[8] = test system: Pseudomonas aeruginosa; experiment: Compound is evaluated for the antimicrobial minimum inhibitory concentration against Pseudomonas aeruginosa MGH-1; type: functional
[9] = test system: Streptococcus mutans; experiment: Compound is evaluated for the effect of saliva upon the antiplaque activity at 50% of saliva and at 0.01 percentage of compound; + = Slight plaque accumulation; type: functional, organism-based
Outline: (§3)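 Hydroxylapatite plate antiplaque assay against S. mutans run for 48 h, with two 1-min exposures to aqueous compound per 24 h. Growth medium contained 0, 5 or 50% pooled human saliva (paraffin-stimulated, centrifuged, filtered, membrane-sterilized). Plaque was stained with FD&C Red No. 3 and graded none, slight or moderate. Staining potential was scored on plates run without inoculum and graded none or slight.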

[10] = test system: Streptococcus mutans; experiment: Compound is evaluated for the effect of saliva upon the antiplaque activity at 50% of saliva and at 0.025 percentage of compound; + = Slight staining; type: functional, organism-based; outline: as §3
[11] = test system: Streptococcus mutans; experiment: Compound is evaluated for the effect of saliva upon the antiplaque activity at 50% of saliva and at 0.05 percentage of compound; + = Slight staining; type: functional, organism-based; outline: as §3
[12] = test system: Streptococcus sanguinis; experiment: Compound is evaluated for plaque-bactericidal index (PBI) against Streptococcus sanguis 10558; type: functional
[13] = test system: Streptococcus mutans; experiment: Compound is evaluated for the effect of saliva upon the antiplaque activity at 0% of saliva and at 0.01 percentage of compound; - = No plaque accumulation; type: functional, organism-based; outline: as §3
[14] = test system: Streptococcus mutans; experiment: Compound is evaluated for the effect of saliva upon the antiplaque activity at 0% of saliva and at 0.025 percentage of compound; - = No plaque accumulation; type: functional, organism-based; outline: as §3
[15] = test system: Streptococcus mutans; experiment: Compound is evaluated for the effect of saliva upon the antiplaque activity at 0% of saliva and at 0.05 percentage of compound; - = No plaque accumulation; type: functional, organism-based; outline: as §3
[16] = test system: Streptococcus mutans; experiment: Compound is evaluated for the effect of saliva upon the antiplaque activity at 50% of saliva and at 0.025 percentage of compound; - = No plaque accumulation; type: functional, organism-based; outline: as §3
[17] = test system: Streptococcus mutans; experiment: Compound is evaluated for the effect of saliva upon the antiplaque activity at 50% of saliva and at 0.05 percentage of compound; - = No plaque accumulation; type: functional, organism-based; outline: as §3
[18] = test system: Streptococcus mutans; experiment: Compound is evaluated for the effect of saliva upon the antiplaque activity at 0% of saliva and at 0.025 percentage of compound; + = Slight staining; type: functional, organism-based; outline: as §3
[19] = test system: Streptococcus mutans; experiment: Compound is evaluated for the effect of saliva upon the antiplaque activity at 0% of saliva and at 0.05 percentage of compound; + = Slight staining; type: functional, organism-based; outline: as §3
[20] = test system: Streptococcus mutans; experiment: Compound is evaluated for the effect of saliva upon the antiplaque activity at 50% of saliva and at 0.01 percentage of compound; - = No staining; type: functional, organism-based; outline: as §3
[21] = test system: Streptococcus mutans; experiment: Compound is evaluated for plaque-bactericidal index (PBI) against Streptococcus mutans 10449; type: functional
[22] = test system: Streptococcus mutans; experiment: Compound is evaluated for minimum plaque inhibitory concentration using a standard test organism, Streptococcus mutans OMZ-61; type: functional
Outline: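 S. mutans OMZ-61 in pH 7.0 beef extract–trypticase medium with 0.5% sucrose. Sterile ceramic hydroxylapatite plates got two 1-min soaks in 0.1–0.001% compound, each followed by 1-min air-drying, then a 5-min water rinse. Plates were put in inoculated medium at 37 °C anaerobically for 24 h. The cycle was repeated for a second 24 h. Plaque was stained with 1% FD&C Red No. 3. Value is the lowest concentration completely preventing plaque.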

[23] = test system: Staphylococcus aureus; experiment: Compound is evaluated for the antimicrobial minimum inhibitory concentration against Staphylococcus aureus (Smith); type: functional; outline: as §2
[24] = test system: Streptococcus mutans; experiment: Compound is evaluated for the effect of saliva upon the staining potential at 0% of saliva and at 0.01 percentage of compound; + = Slight staining; type: functional, organism-based; outline: as §3
[25] = test system: Streptococcus mutans; experiment: Compound is evaluated for minimal bactericidal concentration against plaque formation for Streptococcus mutans; type: functional, organism-based; outline: as §1
[26] = Compound is evaluated for stain index; type: functional
Outline: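 Ratio of the minimum concentration staining a plaque-free ceramic hydroxylapatite plate to the minimum plaque-inhibiting concentration, both run under the same conditions. Plates got two 1-min soaks (0.1–0.001%), each followed by air-drying, then a water rinse. They were then held 24 h anaerobically at 37 °C in sucrose beef-extract medium, with or without S. mutans OMZ-61, repeated once. Staining was 1-min 1% FD&C Red No. 3, scored visually.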

[27] = test system: Proteus mirabilis; experiment: Compound is evaluated for the antimicrobial minimum inhibitory concentration against Proteus mirabilis MGH-1; type: functional; outline: as §2
[28] = test system: Proteus mirabilis; experiment: Minimum antimicrobial inhibitory concentration against Proteus mirabilis MGH-1; type: functional; outline: as §2
[29] = test system: Pseudomonas aeruginosa; experiment: Minimum antimicrobial inhibitory concentration against Pseudomonas aeruginosa MGH-2; type: functional; outline: as §2
[30] = test system: Streptococcus mutans; experiment: Compound is evaluated for the effect of saliva upon the antiplaque activity of the compound at 0% of saliva and at 0.01 percentage of compound; - = No plaque accumulation; type: functional, organism-based; outline: as §3
[31] = test system: Streptococcus mutans; experiment: Compound is evaluated for the effect of saliva upon the antiplaque activity of the compound at 0% of saliva and at 0.025 percentage of compound; - = No plaque accumulation; type: functional, organism-based; outline: as §3
[32] = test system: Streptococcus mutans; experiment: Compound is evaluated for the effect of saliva upon the antiplaque activity of the compound at 0% of saliva and at 0.05 percentage of compound; - = No plaque accumulation; type: functional, organism-based; outline: as §3
[33] = test system: Streptococcus mutans; experiment: Compound is evaluated for the effect of saliva upon the antiplaque activity of the compound at 50% of saliva and at 0.01 percentage of compound; - = No plaque accumulation; type: functional, organism-based; outline: as §3
[34] = test system: Streptococcus mutans; experiment: Compound is evaluated for the effect of saliva upon the antiplaque activity of the compound at 50% of saliva and at 0.025 percentage of compound; - = No plaque accumulation; type: functional, organism-based; outline: as §3
[35] = test system: Streptococcus mutans; experiment: Compound is evaluated for the effect of saliva upon the antiplaque activity of the compound at 50% of saliva and at 0.05 percentage of compound; - = No plaque accumulation; type: functional, organism-based; outline: as §3
[36] = test system: Streptococcus mutans; experiment: Compound is evaluated for the effect of saliva upon the antiplaque activity of the compound at 0% of saliva and at 0.025 percentage of compound; - = No staining; type: functional, organism-based; outline: as §3
[37] = test system: Streptococcus mutans; experiment: Compound is evaluated for the effect of saliva upon the antiplaque activity of the compound at 0% of saliva and at 0.05 percentage of compound; + = Slight staining; type: functional, organism-based; outline: as §3
[38] = test system: Streptococcus mutans; experiment: Compound is evaluated for the effect of saliva upon the antiplaque activity of the compound at 50% of saliva and at 0.01 percentage of compound; - = No staining; type: functional, organism-based; outline: as §3
[39] = test system: Streptococcus mutans; experiment: Compound is evaluated for the effect of saliva upon the antiplaque activity of the compound at 50% of saliva and at 0.025 percentage of compound; - = No staining; type: functional, organism-based; outline: as §3
[40] = test system: Streptococcus mutans; experiment: Compound is evaluated for the inhibition of plaque-forming enzyme of Streptococcus mutans OMZ-61; type: functional
Outline: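 S. mutans OMZ-61 was grown anaerobically at 37 °C for 24 h in glucose medium. The cell-free filtrate, adjusted to pH 5.5, served as the dextran/levan sucrase source. Reactions contained 3 μmol 14C-sucrose in citrate phosphate buffer pH 5.5 with 4% EtOH and ran 2 h at 37 °C. MeOH-insoluble polysaccharide was counted by scintillation. Compounds were tested at 50, 160 and 500 μg base/mL, with lower levels if needed, and I50 was read graphically.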

[41] = test system: Staphylococcus aureus; experiment: Minimum antimicrobial inhibitory concentration against Staphylococcus aureus; type: functional; outline: as §2
[42] = test system: Streptococcus mutans; experiment: Compound is evaluated for the effect of saliva upon the antiplaque activity of the compound at 50% of saliva and at 0.05 percentage of compound; + = Slight staining; type: functional, organism-based; outline: as §3
[43] = test system: Streptococcus mutans; experiment: Compound is evaluated for the effect of saliva upon the staining potential of the compound at 0% of saliva and at 0.01 percentage of compound; - = No staining; type: functional, organism-based; outline: as §3
[44] = test system: Streptococcus mutans; experiment: Minimum plaque inhibitory concentration using a standard test organism, Streptococcus mutans OMZ-61; type: functional, organism-based
Outline: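 Ceramic hydroxylapatite plates were soaked twice for 1 min each in compound at […] (aqueous), air-dried and rinsed, then hung in sucrose beef-extract medium (pH 7.0) inoculated with late-log S. mutans OMZ-61. Incubation was anaerobic at 37 °C for 24 h, and treatment plus reinoculation were repeated for a second 24 h. Plaque was stained with 1% FD&C Red No. 3 and scored visually. The value is the lowest concentration giving no plaque while medium growth matched control.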

[45] = test system: Streptococcus mutans; experiment: Compound is evaluated for the growth inhibition of Streptococcus mutans OMZ-61; type: functional
[46] = test system: Streptococcus mitis; experiment: Compound is evaluated for plaque-bactericidal index (PBI) against Streptococcus mitis 90557
[47] = test system: Streptococcus sanguinis; experiment: Compound is evaluated for plaque-bactericidal index (PBI) against Streptococcus sanguis 10558

N=C(NCCCCCCNC(=N)NC(=N)Nc1ccc(Cl)cc1)NC(=N)Nc1ccc(Cl)cc1 [CHLORHEXIDINE]
Concentration [1]: 1.6 mM | PBI [2]: 19.2 | PBI [3]: 19.2 | MIC [4]: 0.5 mg/L (≈ 0.989 µM) | MIC [5]: 0.5 mg/L (≈ 0.989 µM) | MIC [6]: 1 mg/L (≈ 1.98 µM) | MIC [7]: 3.9 mg/L (≈ 7.72 µM) | MIC [8]: 15.6 mg/L (≈ 30.9 µM) | Plaque accum [9]: No plaque accumulation | Staining potential [10]: No staining | Staining potential [11]: No staining | PBI [12]: 32 | Plaque accum [13]: No plaque accumulation | Plaque accum [14]: No plaque accumulation | Plaque accum [15]: No plaque accumulation | Plaque accum [16]: No plaque accumulation | Plaque accum [17]: No plaque accumulation | Staining potential [18]: No staining | Staining potential [19]: No staining | Staining potential [20]: No staining | PBI [21]: 25.6 | Min plague Inhibitory [22]: 0.005% | MIC [23]: 0.2 mg/L (≈ 0.396 µM) | Staining potential [24]: No staining | Concentration [25]: 3.2 mM | Stain index [26]: 1 | MIC [27]: 15.6 mg/L (≈ 30.9 µM)

CCCCCCCCN=c1ccn(CCCCCCCCCCn2ccc(=NCCCCCCCC)cc2)cc1.Cl.Cl [OCTENIDINE HYDROCHLORIDE]
Concentration [1]: 1.6 mM | PBI [2]: 19.2 | PBI [3]: 19.2 | MIC [4]: 1 mg/L | MIC [5]: 1 mg/L | MIC [6]: 1 mg/L | MIC [7]: 2 mg/L | MIC [28]: 2 mg/L | MIC [29]: 3.9 mg/L | Plaque accum [30]: No plaque accumulation | Plaque accum [31]: No plaque accumulation | Plaque accum [32]: No plaque accumulation | Plaque accum [33]: No plaque accumulation | Plaque accum [34]: No plaque accumulation | Plaque accum [35]: No plaque accumulation | Staining potential [36]: No staining | Staining potential [37]: No staining | Staining potential [38]: No staining | Staining potential [39]: No staining | PBI [21]: 25.6 | I50 [40]: 31 (ug of base) ml-1 | MIC [41]: 1 mg/L | Staining potential [42]: No staining | Staining potential [43]: No staining | Concentration [25]: 3.2 mM | Concentration [44]: 0.005% | Stain index [26]: 10 | MIC [45]: 1 (ug of base) ml-1 | PBI [46]: 32 | PBI [47]: 32
